{"source": "paper PMC11060919", "about": "(International journal of antimicrobial agents, 2024)", "key": {"rat": {"system": "rat", "settings": "translational rat model; increased nephrotoxic effect; cited from earlier work"}, "male Sprague-Dawley rats [1]": {"system": "male Sprague-Dawley rats", "assay": "Iohexol-measured GFR", "format": "in vivo, Sprague-Dawley rat", "settings": "Baseline (day 0, before vancomycin); dose-matched bolus group versus humanized infusion group as referent; marginal difference, mixed effects model"}, "male Sprague-Dawley rats [2]": {"system": "male Sprague-Dawley rats", "assay": "Urinary osteopontin", "format": "in vivo, Sprague-Dawley rat", "settings": "dose-matched bolus versus humanized infusion as referent", "outline": "(§1)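 Male Sprague-Dawley rats were housed in metabolic cages, with 24-h urine collected from baseline (day 0) through day 2. On day 1 the glycopeptide was given IV either as 30.8 mg in 6.0 mL saline by variable-rate infusion over 24 hours (n=11), or as 15.4 mg boluses over 2 minutes every 12 hours ×2 plus volume-matching saline infusion (n=8). Analysis: mixed-effects model, day 0 referent, Bonferroni-corrected group-by-day tests.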"}, "male Sprague-Dawley rats [3]": {"system": "male Sprague-Dawley rats", "assay": "Urinary KIM-1, kidney injury biomarker, 24-hour urine", "format": "in vivo, Sprague-Dawley rat", "settings": "dose-matched bolus versus humanized infusion as referent", "outline": "as §1"}, "male Sprague-Dawley rats [4]": {"system": "male Sprague-Dawley rats", "assay": "Urinary clusterin, kidney injury biomarker, 24-hour urine", "format": "in vivo, Sprague-Dawley rat", "settings": "dose-matched bolus versus humanized infusion as referent", "outline": "as §1"}}, "data": [{"molecule": "Cc1onc(-c2c(F)cccc2Cl)c1C(=O)N[C@@H]1C(=O)N2[C@@H]1SC(C)(C)[C@@H]2C(=O)O", "note": "[flucloxacillin]", "values": [{"measurement": "increase of urinary KIM-1 when added to vancomycin, compared to vancomycin", "setting": "rat", "result": "58 to 140", "unit": "ng/24 hours"}]}, {"molecule": "CN[C@H](CC(C)C)C(=O)N[C@H]1C(=O)N[C@@H](CC(N)=O)C(=O)N[C@H]2C(=O)N[C@H]3C(=O)N[C@H](C(=O)N[C@H](C(=O)O)c4cc(O)cc(O)c4-c4cc3ccc4O)[C@H](O)c3ccc(c(Cl)c3)Oc3cc2cc(c3O[C@@H]2O[C@H](CO)[C@@H](O)[C@H](O)[C@H]2O[C@H]2C[C@](C)(N)[C@H](O)[C@H](C)O2)Oc2ccc(cc2Cl)[C@H]1O", "note": "[vancomycin]", "values": [{"measurement": "GFR difference, mean (95% CI)", "setting": "male Sprague-Dawley rats [1]", "result": 0.05, "unit": "mL/min/100 g body weight"}, {"measurement": "Urinary OPN difference, mean (95% CI)", "setting": "male Sprague-Dawley rats [2]; Day 1", "result": -1.76, "unit": "ng"}, {"measurement": "Urinary OPN difference, mean (95% CI)", "setting": "male Sprague-Dawley rats [2]; Day 2", "result": 0.52, "unit": "ng"}, {"measurement": "KIM-1 difference, mean (95% CI)", "setting": "male Sprague-Dawley rats [3]; Day 1", "result": 9.80, "unit": "ng"}, {"measurement": "KIM-1 difference, mean (95% CI)", "setting": "male Sprague-Dawley rats [3]; Day 2", "result": -2.27, "unit": "ng"}, {"measurement": "Urinary clusterin difference, mean (95% CI)", "setting": "male Sprague-Dawley rats [4]; Day 1", "result": 1932, "unit": "ng"}, {"measurement": "Urinary clusterin difference, mean (95% CI)", "setting": "male Sprague-Dawley rats [4]; Day 2", "result": -3103, "unit": "ng"}]}]}
